The values below come from ChEMBL document CHEMBL4020830, “Design, Synthesis, and Evaluation of a Novel Series of Indole Sulfonamide Peroxisome Proliferator Activated Receptor (PPAR) α/γ/δ Triple Activators: Discovery of Lanifibranor, a New Antifibrotic Clinical Candidate” (J Med Chem, 2018).

Data set [1] concerns the target T1, Peroxisome proliferator-activated receptor delta (Homo sapiens) (UniProt Q03181).
T1 sequence (whole entry): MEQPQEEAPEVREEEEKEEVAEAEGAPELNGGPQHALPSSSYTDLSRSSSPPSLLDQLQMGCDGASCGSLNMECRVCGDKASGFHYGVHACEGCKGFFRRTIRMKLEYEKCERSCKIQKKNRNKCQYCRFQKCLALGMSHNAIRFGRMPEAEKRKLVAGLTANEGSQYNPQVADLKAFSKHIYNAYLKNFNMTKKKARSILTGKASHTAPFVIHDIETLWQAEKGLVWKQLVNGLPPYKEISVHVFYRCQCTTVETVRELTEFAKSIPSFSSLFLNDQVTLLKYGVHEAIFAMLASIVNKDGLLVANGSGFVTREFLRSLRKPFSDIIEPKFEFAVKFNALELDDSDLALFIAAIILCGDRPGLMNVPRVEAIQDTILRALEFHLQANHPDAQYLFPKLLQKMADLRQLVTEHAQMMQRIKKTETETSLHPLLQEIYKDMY
As to the kind of experiment: Transactivation of human GAL4-fused PPARdelta LBD expressed in African green monkey COS7 cells co-expressing 5Gal4 pGL3 TK Luc after overnight incubation by luciferase reporter gene assay relative to GW501516. It is filed as cell-based. A digest of the protocol:
(§1)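 Cell-based Gal-4 transactivation assay in COS-7 cells transfected with PPARα, PPARδ or PPARγ ligand-binding domain. EC50 and Emax were derived, with Emax as maximum activation in percent of control. EC50s are means of at least two independent experiments performed in triplicate.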

Data set [2] is described as follows: Apparent permeability from basolateral to apical side in human Caco2 cells at 10 uM after 2 hrs by LC-MS/MS analysis. It counts as ADME, cell-based, Caco-2.
For data set [3], the target named is T2, Peroxisome proliferator-activated receptor gamma (Homo sapiens, UniProt P37231).
T2 sequence (P37231 whole entry): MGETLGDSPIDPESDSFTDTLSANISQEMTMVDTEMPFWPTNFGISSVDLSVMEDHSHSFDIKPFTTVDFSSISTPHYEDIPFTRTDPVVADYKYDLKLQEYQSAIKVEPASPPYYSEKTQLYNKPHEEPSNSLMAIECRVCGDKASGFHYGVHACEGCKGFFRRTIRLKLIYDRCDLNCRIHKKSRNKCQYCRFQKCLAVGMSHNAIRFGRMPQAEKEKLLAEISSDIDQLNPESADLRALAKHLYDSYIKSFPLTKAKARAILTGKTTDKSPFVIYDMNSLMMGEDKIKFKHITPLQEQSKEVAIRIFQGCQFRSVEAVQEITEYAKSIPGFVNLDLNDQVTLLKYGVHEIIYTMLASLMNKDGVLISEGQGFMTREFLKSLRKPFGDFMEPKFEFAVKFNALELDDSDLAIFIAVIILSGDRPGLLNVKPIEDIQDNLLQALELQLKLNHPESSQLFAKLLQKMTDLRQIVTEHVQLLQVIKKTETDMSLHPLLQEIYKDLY
As to the kind of experiment: Transactivation of human GAL4-fused PPARgamma LBD expressed in African green monkey COS7 cells co-expressing 5Gal4 pGL3 TK Luc after overnight incubation by luciferase reporter gene assay. It is filed as cell-based. Put shortly:
as §1
(In general: In a reporter assay the amount or activity of a reporter protein is the signal.)

Data set [4] deals with T3, Peroxisome proliferator-activated receptor alpha (Homo sapiens, UniProt Q07869).
T3 sequence (Q07869 whole entry): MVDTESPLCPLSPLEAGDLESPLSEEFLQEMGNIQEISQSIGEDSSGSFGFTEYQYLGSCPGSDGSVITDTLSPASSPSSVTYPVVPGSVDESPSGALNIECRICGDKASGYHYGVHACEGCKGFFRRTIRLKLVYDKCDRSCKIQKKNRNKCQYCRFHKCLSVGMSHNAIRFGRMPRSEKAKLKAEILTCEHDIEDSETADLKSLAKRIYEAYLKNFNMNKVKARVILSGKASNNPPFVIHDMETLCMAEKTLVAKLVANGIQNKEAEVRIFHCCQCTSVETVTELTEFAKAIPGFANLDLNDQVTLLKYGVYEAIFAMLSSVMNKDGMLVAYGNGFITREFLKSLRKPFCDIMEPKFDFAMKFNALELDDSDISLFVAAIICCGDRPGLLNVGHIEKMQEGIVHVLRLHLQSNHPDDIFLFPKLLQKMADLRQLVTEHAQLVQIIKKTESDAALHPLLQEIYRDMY
As to the kind of experiment: Transactivation of human GAL4-fused PPARalpha LBD expressed in African green monkey COS7 cells co-expressing 5Gal4 pGL3 TK Luc after overnight incubation by luciferase reporter gene assay. It counts as cell-based. Put shortly:
as §1

A short description of data set [5]: Efflux ratio of apparent permeability in human Caco2 cells at 10 uM after 2 hrs by LC-MS/MS analysis. It is filed as ADME, cell-based, Caco-2. In general terms: Caco-2 cells form a polarised layer with tight junctions and transporters.
Data set [6] has as its target T4, Peroxisome proliferator-activated receptor alpha (Homo sapiens) (UniProt Q07869).
T4 sequence (whole entry): T3 sequence (Q07869 whole entry)
As to the kind of experiment: Transactivation of PPARalpha in human HuH7 cells assessed increase in [14C]oleate beta-oxidation at 1 uM preincubated for 48 hrs followed by [14C]oleate addition during last 2 hrs of incubation period relative to control. It is filed as cell-based. Put shortly:
(§2)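 Fatty acid beta-oxidation was used as the functional read-out. PPARα activity was tested in human hepatoma HuH7 cells and PPARδ activity in mouse myoblast C2C12 cells, at 1, 3, 10 and 30 µM. Values are % beta-oxidation, mean of at least 2 independent experiments run in triplicate, with single-experiment values flagged.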

Data set [7] has as its target T5, Peroxisome proliferator-activated receptor delta (Homo sapiens, UniProt Q03181).
T5 sequence (Q03181 whole entry): T1 sequence (whole entry)
As to the kind of experiment: Transactivation of human GAL4-fused PPARdelta LBD expressed in African green monkey COS7 cells co-expressing 5Gal4 pGL3 TK Luc after overnight incubation by luciferase reporter gene assay. It is filed as cell-based. A digest of the protocol: as §1

The target of data set [8] is T4, Peroxisome proliferator-activated receptor alpha (Homo sapiens). As to the kind of experiment: Transactivation of PPARalpha in human HuH7 cells assessed increase in [14C]oleate beta-oxidation at 10 uM preincubated for 48 hrs followed by [14C]oleate addition during last 2 hrs of incubation period relative to control. It counts as cell-based. Put shortly: as §2
Data set [9] addresses T6, Peroxisome proliferator-activated receptor delta (Mus musculus) (UniProt P35396).
T6 sequence (whole entry): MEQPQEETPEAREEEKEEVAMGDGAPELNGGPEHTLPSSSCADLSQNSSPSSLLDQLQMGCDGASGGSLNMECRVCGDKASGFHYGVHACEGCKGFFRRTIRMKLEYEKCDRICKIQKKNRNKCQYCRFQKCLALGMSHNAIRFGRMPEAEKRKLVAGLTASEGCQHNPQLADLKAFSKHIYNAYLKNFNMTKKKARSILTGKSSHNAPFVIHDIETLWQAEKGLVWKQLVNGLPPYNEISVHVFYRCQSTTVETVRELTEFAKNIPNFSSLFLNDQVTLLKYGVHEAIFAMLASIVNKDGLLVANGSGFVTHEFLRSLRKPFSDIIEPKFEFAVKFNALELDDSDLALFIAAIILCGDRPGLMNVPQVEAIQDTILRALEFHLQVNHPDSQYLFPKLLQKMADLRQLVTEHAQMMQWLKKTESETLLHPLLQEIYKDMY
As to the kind of experiment: Transactivation of PPARdelta in mouse C2C12 cells assessed increase in [14C]oleate beta-oxidation at 10 uM preincubated for 48 hrs followed by [14C]oleate addition during last 2 hrs of incubation period relative to control. It is filed as cell-based. Put shortly: as §2

Data set [10] can be described thus: Apparent permeability from apical to basolateral side in human Caco2 cells at 10 uM after 2 hrs by LC-MS/MS analysis. It counts as ADME, cell-based, Caco-2.

What is called Papp is a coefficient for how fast a substance crosses the barrier. One may read the EC50 as the midpoint of the concentration-response curve. As for `O=C(O)CCCc1cc2cc(Cl)ccc2n1S(=O)(=O)c1ccc2ncsc2c1` [LANIFIBRANOR], the Emax in [1] was 105%. Further, the apparent permeability coefficient (Papp) in data set [2] (caco-2, 2 h, 10 µM) worked out at 0.2 ×10⁻⁶ cm/s; in [10] (caco-2, 2 h, 10 µM) it was 24 ×10⁻⁶ cm/s. Moreover, the EC50 in data set [3] came out at 206 nM; in data set [4] it was 1540 nM; in [7] it was 866 nM. Besides, in data set [5] (caco-2, 2 h, 10 µM), the Ratio worked out at 0.1. The values for the Activity in [6], in [8] and in data set [9] were 44%, 113% and 67%, respectively.

As a reminder, the Papp B→A is the apparent permeability from the basolateral to the apical side of a cell layer. The efflux ratio is the permeability from basolateral to apical divided by that in the opposite direction, in the common usage. By Papp A→B is commonly meant how fast a substance crosses the layer from the apical side. For `O=C(O)CCc1cc2cc(Cl)ccc2n1S(=O)(=O)c1ccccc1`, the Emax in data set [1] came out at 56%. Also, in data set [2] (Caco-2), the Papp B→A at 2 h, 10 µM was 14.4 ×10⁻⁶ cm/s. Moreover, the EC50 came out at 1560 nM in data set [3], 260 nM in data set [4] and 1910 nM in [7]. Also, the efflux ratio at 2 h, 10 µM in data set [5] (Caco-2) is 0.2. Moreover, the Activity was found to be 5% in data set [6], 45% in data set [8] and 12% in data set [9]. Also, in data set [10] (Caco-2), the Papp A→B at 2 h, 10 µM came out at 61 ×10⁻⁶ cm/s.
